Results taken from ChEMBL document CHEMBL3120131, “Lipoxygenase inhibitors derived from marine macroalgae” (Bioorg Med Chem Lett, 2014).

Assays:
[1] = target: T1, Seed linoleate 9S-lipoxygenase (Glycine max) (UniProt P24095); experiment: Inhibition of soybean lipoxygenase at 100 uM
T1 sequence (whole entry): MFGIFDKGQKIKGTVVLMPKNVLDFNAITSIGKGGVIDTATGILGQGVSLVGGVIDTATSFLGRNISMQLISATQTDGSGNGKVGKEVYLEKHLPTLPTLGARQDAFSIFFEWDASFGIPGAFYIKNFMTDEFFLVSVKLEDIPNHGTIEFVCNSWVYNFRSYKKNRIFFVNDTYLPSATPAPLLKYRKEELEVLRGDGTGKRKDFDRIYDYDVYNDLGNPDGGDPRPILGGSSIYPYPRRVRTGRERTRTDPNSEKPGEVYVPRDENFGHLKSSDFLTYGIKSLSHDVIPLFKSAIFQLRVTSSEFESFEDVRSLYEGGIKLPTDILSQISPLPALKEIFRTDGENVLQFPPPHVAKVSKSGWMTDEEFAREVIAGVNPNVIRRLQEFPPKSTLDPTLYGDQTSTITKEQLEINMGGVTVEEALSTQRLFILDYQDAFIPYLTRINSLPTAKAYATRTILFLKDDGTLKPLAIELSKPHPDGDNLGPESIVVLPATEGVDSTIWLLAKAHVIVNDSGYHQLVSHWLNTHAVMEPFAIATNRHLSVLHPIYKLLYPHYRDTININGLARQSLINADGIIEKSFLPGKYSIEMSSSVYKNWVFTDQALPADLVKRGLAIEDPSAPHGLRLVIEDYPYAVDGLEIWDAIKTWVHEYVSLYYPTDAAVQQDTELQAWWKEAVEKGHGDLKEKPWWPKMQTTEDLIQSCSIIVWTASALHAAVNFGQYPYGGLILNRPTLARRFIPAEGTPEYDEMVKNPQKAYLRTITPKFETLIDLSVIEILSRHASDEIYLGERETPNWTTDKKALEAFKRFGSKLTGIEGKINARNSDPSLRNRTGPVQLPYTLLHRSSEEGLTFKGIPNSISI
Summary of the method: (§1)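 Soybean LOX (0.4 mg/mL stock in 100 mM borate, pH 9.0) and methanol-dissolved sample were pre-incubated 5 min at 27.5°C in 20 mM 3-dimethylaminobenzoic acid/borate pH 9.0. Argon-flushed substrate was added and the mixture held 5 min at 27.5°C. Stopped with MBTH–hemoglobin in phosphate pH 5.0; after 5 min, 1% SDS was added and A598 compared against control.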

[2] = target: T1, Seed linoleate 9S-lipoxygenase (Glycine max); experiment: (§2) Inhibition of soybean lipoxygenase; summary of the method: as §1
[3] = target: T2, Seed linoleate 9S-lipoxygenase (Glycine max, UniProt P24095); experiment: as §2; summary of the method: as §1
T2 sequence (P24095 whole entry): T1 sequence (whole entry)

| Structure (SMILES) | inhibition [1] [%] | inhibition [2] | IC50 [3] [µM] |
| --- | --- | --- | --- |
| C=Cc1c(C)c2cc3nc(c4c5[nH]c(cc6nc(cc1[nH]2)C(C)=C6CC)c(C)c5C(=O)C4)[C@@H](CCC(=O)O)[C@@H]3C | 15 |  |  |
| C=CCCC/C=C\C/C=C\C/C=C\C/C=C\CCCCC |  | Dose-dependent effect | 40 |
| C=CCCC/C=C\C/C=C\C/C=C\C/C=C\C/C=C\CC |  | Dose-dependent effect | 5 |
| CC(Cc1ccc(O)c(O)c1)C(C)Cc1ccc(O)c(O)c1 (stereo not given) [NORDIHYDROGUAIARETIC ACID] | 12.7 |  | 400 |

Results, then the molecule that gave them:

| inhibition [1] [%] | inhibition [2] | IC50 [3] [µM] | Structure (SMILES) |
| --- | --- | --- | --- |
| 6.5 |  |  | C=Cc1c(C)c2cc3nc(c4c5[nH]c(cc6nc(cc1[nH]2)C(C)=C6CC)c(C)c5C(=O)[C@@H]4C(=O)OC)[C@@H](CCC(=O)O)[C@@H]3C |
| 29.4 |  |  | C=Cc1c(C)c2cc3nc(c4c5[nH]c(cc6nc(cc1[nH]2)C(C)=C6CC)c(C)c5C(=O)C4)[C@@H](CCC(=O)OC/C=C(\C)CCC[C@H](C)CCC[C@H](C)CCCC(C)C)[C@@H]3C |
| 37.6 |  |  | C=Cc1c(C)c2cc3nc(c4c5[nH]c(cc6nc(cc1[nH]2)C(C)=C6CC)c(C)c5C(=O)[C@@H]4C(=O)OC)[C@@H](CCC(=O)OC/C=C(\C)CCC[C@H](C)CCC[C@H](C)CCCC(C)C)[C@@H]3C |
